{
  "source": "ChEMBL document CHEMBL1134359",
  "about": "“Design, synthesis, and evaluation of a novel pyrrolobenzodiazepine DNA-interactive agent with highly efficient cross-linking ability and potent cytotoxicity” (J Med Chem, 2001)",
  "key": {"[1]": {"test_system": "A2780", "assay": "Inhibition of cell growth in human ovarian carcinoma cell line (A2780) using the 96 hour continuous exposure sulforhodamine B (SRB) growth delay assay", "format": "functional, cell-based", "outline": "(§1)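 Human ovarian lines seeded in 96-well plates and left to attach overnight. Compounds dissolved in DMSO (20 mM stock), diluted in medium, added to quadruplicate wells at final 2.5 nM–100 μM; continuous exposure 96 h at 37 °C. Cells fixed in 10% TCA, stained with 0.4% SRB, dye taken up in 10 mM Tris, A540 read. IC50 taken relative to 8 untreated wells.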"}, "[2]": {"test_system": "CH1", "assay": "Inhibition of cell growth in human ovarian carcinoma cell line (CH1) was determined using the 96 hour continuous exposure sulforhodamine B (SRB) growth delay assay.", "format": "functional, cell-based", "conditions": "CH1, 96 h", "outline": "as §1"}, "[3]": {"test_system": "CH1", "assay": "Inhibition of cell growth in human ovarian carcinoma cell line (CH1-cis-R,cisplatin resistant) using the 96 hour continuous exposure sulforhodamine B (SRB) growth delay assay", "format": "functional, cell-based", "conditions": "CH1cisR", "outline": "as §1"}, "[4]": {"test_system": "SK-OV-3", "assay": "Inhibition of cell growth in human ovarian carcinoma cell line(SKOV-3) using the 96 hour continuous exposure sulforhodamine B (SRB) growth delay assay", "format": "functional, cell-based", "outline": "as §1"}, "[5]": {"assay": "(§2) Ratio of IC50 against A2780cisR (cisplatin resistant) to the IC50 of parent", "format": "functional"}, "[6]": {"assay": "(§3) Ratio of IC50 against human ovarian carcinoma cell line (CH1)cisR (cisplatin resistant) to the IC50 of parent", "format": "functional"}, "[7]": {"test_system": "A2780", "assay": "Growth inhibition in human ovarian carcinoma cell line (A2780cisR,cisplatin-resistant) using the 96 hour exposure sulforhodamine B (SRB) growth delay assay", "format": "functional, cell-based", "conditions": "A2780, 96 h", "outline": "as §1"}, "[8]": {"test_system": "Nucleic Acid", "assay": "Concentration of compound required for 50% cross linking of plasmid pBR322 DNA was investigated using an assay involving linear double stranded DNA", "format": "functional", "outline": "(§4)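 pBR322 cut with HindIII, dephosphorylated, then 5'-end-labelled with [γ-32P]ATP by T4 kinase; about 10 ng per reaction. Drug at 0.001–10 μM in 25 mM triethanolamine/1 mM EDTA, pH 7.2, 37 °C, 2 h. Stopped, then ethanol-precipitated; strands separated in 30% DMSO at 90 °C for 2 min; run on neutral 0.8% agarose. Autoradiograph read by laser densitometry; XL50 is the dose giving 50% double-stranded (cross-linked) DNA.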"}, "[9]": {"test_system": "K562", "assay": "Inhibition of cell growth by 50% in human leukemia cell line (K562) was determined using microculture tetrazolium (MTT) assay.", "format": "functional, cell-based", "outline": "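K562 human leukaemia cells given drug for 1 h; growth then measured by MTT assay; IC50 is the dose giving 50% growth inhibition versus drug-free controls.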"}, "[10]": {"test_system": "Nucleic Acid", "assay": "The concentration of compound required for 50% cross linking of plasmid pBR322 DNA was investigated using an assay involving linear double stranded DNA", "format": "functional", "outline": "as §4"}, "[11]": {"test_system": "A2780", "assay": "Inhibition of cell growth in human ovarian carcinoma cell line (A2780cisR,cisplatin-resistant)using the 96 hour continuous exposure sulforhodamine B (SRB) growth delay assay", "format": "functional, cell-based", "outline": "(§5)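 Cells seeded in growth medium and allowed to attach overnight, then given drug (20 mM DMSO stock diluted in medium) in quadruplicate wells at final 100 μM to 2.5 nM for 96 h at 37 °C. Fixed with 10% trichloroacetic acid on ice, stained 0.4% sulforhodamine B, dye solubilised in 10 mM Tris base, absorbance 540 nm; IC50 from concentration versus % absorbance against 8 untreated wells.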"}, "[12]": {"test_system": "CH1", "assay": "Inhibition of cell growth in human ovarian carcinoma cell line (CH1-cis-R,cisplatin resistant) using the 96 hour exposure sulforhodamine B (SRB) growth delay assay", "format": "functional, cell-based", "outline": "as §5"}, "[13]": {"test_system": "A2780cisR", "assay": "as §2", "format": "functional"}, "[14]": {"test_system": "carcinoma cell line", "assay": "as §3", "format": "functional"}},
  "data": [
    {"molecule": "C=C1C[C@H]2C(=O)Nc3cc(OCCCOc4cc5c(cc4OC)C(=O)N4CC(=C)C[C@H]4C(=O)N5)c(OC)cc3C(=O)N2C1", "values": [
      {"measurement": "IC50", "setting": "[1]; Homo sapiens, A2780, 96 h", "value": 2500, "unit": "nM"},
      {"measurement": "IC50", "setting": "[2]", "value": 570, "unit": "nM"},
      {"measurement": "IC50", "setting": "[3]", "value": 2900, "unit": "nM"},
      {"measurement": "IC50", "setting": "[4]; Homo sapiens, SK-OV-3, 96 h", "value": 28000, "unit": "nM"},
      {"measurement": "Ratio", "setting": "[5]", "value": 4.4},
      {"measurement": "Ratio", "setting": "[6]", "value": 3.5},
      {"measurement": "IC50", "setting": "[7]", "value": 11000, "unit": "nM"}
    ]},
    {"molecule": "N[C@@H](Cc1ccc(N(CCCl)CCCl)cc1)C(=O)O", "values": [
      {"measurement": "XL50", "setting": "[8]", "value": 20, "unit": "µM"}
    ]},
    {"molecule": "COc1cc2c(cc1OCCCOc1cc3c(cc1OC)C(=O)N1CCC[C@H]1C=N3)N=C[C@@H]1CCCN1C2=O", "note": "[DSB-120]", "values": [
      {"measurement": "IC50", "setting": "[3]", "value": 22, "unit": "nM"},
      {"measurement": "IC50", "setting": "[9]", "value": 250, "unit": "nM"},
      {"measurement": "XL50", "setting": "[10]", "value": 0.055, "unit": "µM"},
      {"measurement": "Ratio", "setting": "[5]", "value": 29.2},
      {"measurement": "Ratio", "setting": "[6]", "value": 0.7}
    ]},
    {"molecule": "C=C1C[C@H]2C=Nc3cc(OCCCOc4cc5c(cc4OC)C(=O)N4CC(=C)C[C@H]4C=N5)c(OC)cc3C(=O)N2C1", "note": "[SJG-136]", "values": [
      {"measurement": "IC50", "setting": "[2]", "value": 0.12, "unit": "nM"},
      {"measurement": "IC50", "setting": "[3]", "value": 0.6, "unit": "nM"},
      {"measurement": "IC50", "setting": "[9]", "value": 42.5, "unit": "nM"},
      {"measurement": "IC50", "setting": "[4]; Homo sapiens, SK-OV-3, 96 h", "value": 9.1, "unit": "nM"},
      {"measurement": "XL50", "setting": "[10]", "value": 0.045, "unit": "µM"},
      {"measurement": "Ratio", "setting": "[5]", "value": 1.1},
      {"measurement": "Ratio", "setting": "[6]", "value": 5}
    ]},
    {"molecule": "CISPLATIN [listing 1 of 2 here]", "values": [
      {"measurement": "IC50", "setting": "[11]", "value": 8400, "unit": "nM"},
      {"measurement": "IC50", "setting": "[1]; a2780", "value": 265, "unit": "nM"},
      {"measurement": "IC50", "setting": "[12]", "value": 1100, "unit": "nM"},
      {"measurement": "IC50", "setting": "[4]; sk-ov-3", "value": 10500, "unit": "nM"}
    ]},
    {"molecule": "CISPLATIN [listing 2 of 2 here]", "values": [
      {"measurement": "Ratio", "setting": "[13]", "value": 32},
      {"measurement": "Ratio", "setting": "[14]", "value": 6.1}
    ]}
  ]
}
